In ChEMBL document CHEMBL1145979, “Synthetic analogues of the bacterial signal (quorum sensing) molecule N-(3-oxododecanoyl)-L-homoserine lactone as immune modulators” (J Med Chem, 2003):

Organism: Mus musculus
Assay: Inhibition of murine splenocyte proliferation; Not active; call rule not given here
Format: functional
In short: (§1)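 Spleens from 8-week-old female BALB/c mice were made into single-cell suspensions and the red cells lysed (Tris/NH4Cl, pH 7.2). Cultured at 100 000 cells per well in complete T-cell medium with ConA 1 μg/mL and doubling-down dilutions of compound from 1 mM to 0.1 μM, 48 h at 37 °C, 5% CO2. Then 0.25 μCi [³H]-thymidine was added for 24 h and uptake counted; IC50 derived.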

For `CCCCCCCCCC(=O)CC(N)=O`, which IC50 is on record?
Its IC50 is “Not Active”.

For `O=C(O)CCCCCCCCCCC(=O)CC(=O)N[C@H]1CCOC1=O`, which IC50 is on record?
The IC50 was “Not Active”.

Organism: Mus musculus
Assay: Inhibition of murine splenocyte proliferation
Format: functional
In short: as §1

`CCCCCCCCC(=O)CC(=O)N[C@H]1CCOC1=O` was tested. Which IC50 did it give?
The IC50 was 8.9 µM.

Which IC50 does the source give for `CCCCCCCCCC(=O)CC(=O)N[C@@H](CCO)C(=O)OC` here?
The IC50 was 53 µM.

How did the IC50 turn out when `C=CCCCCCCCCC(=O)CC(=O)N[C@H]1CCOC1=O` was run?
Its IC50 is 7 µM.

For `CCCCCC(=O)CC(=O)N[C@H]1CCOC1=O`, which IC50 is on record?
The IC50 was 400 µM.

How did the IC50 turn out when `CCCCCCCC(=O)CC(=O)N[C@H]1CCOC1=O` was run?
The IC50 was 21 µM.

How did the IC50 turn out when `CCCCCCCCCCCC(=O)CC(=O)N[C@H]1CCOC1=O` was run?
Its IC50 is 6.3 µM.

Which IC50 does the source give for `CCCCCCCCCC(=O)CC(=O)N[C@H]1CCOC1=O` here?
The IC50 was 4 µM.

With `CCCCCC(C)CCC(=O)CC(=O)N[C@H]1CCOC1=O` (some centres undefined) as the compound, how does the IC50 read?
Its IC50 is 5 µM.

With `O=C(CCCCCCCCCCBr)CC(=O)N[C@H]1CCOC1=O` as the compound, how does the IC50 read?
The IC50 was 3 µM.

Which IC50 does the source give for `CCCCCCCCCC(O)CC(=O)N[C@H]1CCOC1=O` (some centres undefined) here?
Its IC50 is 12.5 µM.

`CCCCCCCCCCCC(O)CC(=O)N[C@H]1CCOC1=O` (some centres undefined) was tested. Which IC50 did it give?
Its IC50 is 7 µM.

For `CCCCCCCCCCCC(=O)N[C@H]1CCOC1=O`, which IC50 is on record?
The IC50 was 52 µM.

Which IC50 does the source give for `COC(=O)CCCCCCCCCC(=O)CC(=O)N[C@H]1CCOC1=O` here?
Its IC50 is 60 µM.

Which IC50 does the source give for `O=C(CCCCCCCCCBr)CC(=O)N[C@H]1CCOC1=O` here?
Its IC50 is 6 µM.

`CCCCCCCCCCC(=O)CC(=O)N[C@H]1CCOC1=O` was tested. Which IC50 did it give?
Its IC50 is 4.3 µM.

How did the IC50 turn out when `CCCCCCCCCC(=O)N[C@H]1CCOC1=O` was run?
The IC50 was 33 µM.

For `CCCCCCCCCC(=O)CC(=O)NC1CCSC1=O` (centres undefined), which IC50 is on record?
Its IC50 is 150 µM.

Which IC50 does the source give for `O=C(CCCCCCCCCO)CC(=O)N[C@H]1CCOC1=O` here?
The IC50 was 8 µM.

`CCC/C=C/CCCCCCC(=O)CC(=O)N[C@H]1CCOC1=O` was tested. Which IC50 did it give?
The IC50 was 15 µM.

Which IC50 does the source give for `CCCCCC/C=C\CCCC(=O)CC(=O)N[C@H]1CCOC1=O` here?
The IC50 was 17 µM.

How did the IC50 turn out when `C=CCCCCCCCCCC(=O)CC(=O)N[C@H]1CCOC1=O` was run?
Its IC50 is 10 µM.

With `CCCCCCCCCCC(=O)N[C@H]1CCOC1=O` as the compound, how does the IC50 read?
Its IC50 is 90 µM.
